Data set [1] has as its system Mus musculus. The data set is described as follows: Anticonvulsant activity in Albino Swiss (CD-1) mouse model of pilocarpine-induced status epilepticus assessed as reduction in latency to occurrence of status epilepticus at 100 mg/kg, […]. In kind it is functional, organism-based.
The subject of data set [2] is Mus musculus. The data set is described as follows: Anxiolytic-like activity in Albino Swiss (CD-1) mouse assessed as increase in time spent in open arm at 30 mg/kg, ip measured for 5 mins by elevated plus maze test. Format: functional, organism-based. A digest of the protocol: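 Male CD-1 mice were dosed i.p. 60 min before test. Each was placed in the centre of the plus maze facing a closed arm and video-recorded for 5 min. Measures were time in open arms and % open-arm entries of all entries. Analysis by one-way ANOVA with Dunnett; n = 7–10.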

Data set [3] concerns Mus musculus. Kind of data set: Antinociceptive activity in Albino Swiss (CD-1) mouse model of formalin-induced paw edema assessed as reduction in duration of nocifensive response by measuring licking/biting time at 30 mg/kg, ip pre-treated for 30 mins followed by formalin-stimulation and measured up to 5 mins. In kind it is functional, organism-based.
Data set [4] concerns Mus musculus. Kind of data set: Antinociceptive activity in Albino Swiss (CD-1) mouse model of formalin-induced paw edema at 30 mg/kg, ip pre-treated for 30 mins followed by formalin-stimulation and measured for 15 to 30 mins by formalin test.
A further data set concerns HEK293. Kind of data set: Cytotoxicity in human HEK293 cells assessed as reduction in cell viability at 1 uM incubated for 72 hrs by MTS assay. In kind it is cell-based. Particulars: hek293, 72 h. A digest of the protocol:
(§1)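 Cells (HEK-293 or HepG2) were seeded at 0.7×10^4 per well and grown at 37 °C, 5% CO₂. Compounds at 0.1–100 µM were added in quadruplicate for 72 h, with 1% DMSO in medium as control. Viability was read by MTS absorbance at 492 nm. Analysis by one-way ANOVA with Bonferroni.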
Background: Formazan colour is commonly taken as a measure of viable cells.

The target in data set [5] is T1, Sodium- and chloride-dependent GABA transporter 1 (Mus musculus, UniProt P31648). Kind of data set: Inhibition of mouse GAT1 expressed in human HEK293 cell line assessed as inhibition of [3H]GABA uptake measured after 40 mins by […]. In kind it is cell-based.
For data set [6], the system named is Mus musculus. Kind of data set: Antidepressant activity in CD-1 mouse assessed as reduction in immobility time at 30 mg/kg, ip measured for last 4 mins of 6 mins test by forced swim test. In kind it is functional, organism-based. A digest of the protocol: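 Male CD-1 mice, dosed i.p. 60 min before test. Mice were placed singly in cylinders with 10 cm water at 23–25 °C. Immobility (passive floating) was scored during the final 4 min of a 6-min session. Analysis by one-way ANOVA with Dunnett versus vehicle.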

Data set [7] is described as follows: Hepatotoxicity in human HepG2 cells at 100 uM incubated for 72 hrs by MTS assay. In kind it is cell-based. Conditions: hepg2, 72 h. A digest of the protocol:
as §1

Data set [8] has as its system Mus musculus. The data set is described as follows: Anxiolytic-like activity in Albino Swiss (CD-1) mouse at 30 mg/kg, ip by four plate test. In kind it is functional, organism-based. A digest of the protocol:
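Male CD-1 mice were dosed i.p. 60 min before test. After 15 s habituation on a four-plate floor, a 60 s test followed. Each plate-to-plate crossing triggered a 0.8 mA, 0.5 s shock. The number of punished crossings was counted. Analysis by one-way ANOVA with Dunnett.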

For another data set, the target named is T2, GABA transporter 4 (Mus musculus, UniProt P31650).
T2 sequence (P31650 whole entry): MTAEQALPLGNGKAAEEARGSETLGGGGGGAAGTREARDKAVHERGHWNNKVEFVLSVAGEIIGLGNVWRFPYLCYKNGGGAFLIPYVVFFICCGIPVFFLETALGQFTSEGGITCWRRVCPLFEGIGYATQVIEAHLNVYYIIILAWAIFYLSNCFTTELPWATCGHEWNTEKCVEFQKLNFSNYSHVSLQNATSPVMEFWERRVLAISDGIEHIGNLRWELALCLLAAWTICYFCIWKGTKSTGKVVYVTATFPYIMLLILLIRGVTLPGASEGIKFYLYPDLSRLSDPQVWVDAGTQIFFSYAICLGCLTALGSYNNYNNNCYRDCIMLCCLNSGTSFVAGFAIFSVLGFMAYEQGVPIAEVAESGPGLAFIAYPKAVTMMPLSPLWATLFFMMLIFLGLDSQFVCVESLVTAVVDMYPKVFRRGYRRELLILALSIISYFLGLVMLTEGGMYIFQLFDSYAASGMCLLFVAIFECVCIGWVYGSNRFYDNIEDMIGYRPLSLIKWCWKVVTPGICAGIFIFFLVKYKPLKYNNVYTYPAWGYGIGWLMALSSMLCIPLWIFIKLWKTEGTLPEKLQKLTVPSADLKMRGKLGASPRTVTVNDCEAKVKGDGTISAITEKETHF
Kind of data set: Inhibition of mouse GAT4 expressed in human HEK293 cell line assessed as inhibition of [3H]GABA uptake measured after 40 mins by […]. In kind it is cell-based.

In data set [9] the test system is Mus musculus. The data set is described as follows: Anticonvulsant activity in Albino Swiss (CD-1) mouse assessed as tonic seizures at 100 mg/kg, ip measured after 0.2 secs by maximal electroshock seizure test. In kind it is functional. Conditions: time 0.2 sec, 5.556e-05 h. The method, boiled down:
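Male CD-1 mice (18–22 g), dosed i.p. 60 min before test. A 25 mA, 0.2 s stimulus was given via auricular electrodes. Endpoint was tonic hind limb extension, expressed as % of mice with extension per group; n = 6.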
(In general: Protection in the maximal electroshock model is a classic sign of anticonvulsant action.)

Data set [10] in a line: Hepatotoxicity in human HepG2 cells at 50 uM incubated for 72 hrs by MTS assay. Conditions: hepg2, 72 h. Format: cell-based. A digest of the protocol:
as §1

Data set [11] deals with Mus musculus. The data set is described as follows: Anticonvulsant activity in CD-1 mouse assessed as elevation of seizure threshold at 100 mg/kg, ip measured by electroconvulsive threshold test relative to control. In kind it is functional.
Another data set concerns the target T3, GABA transporter 2 (Mus musculus, UniProt P31651).
T3 sequence (P31651 whole entry): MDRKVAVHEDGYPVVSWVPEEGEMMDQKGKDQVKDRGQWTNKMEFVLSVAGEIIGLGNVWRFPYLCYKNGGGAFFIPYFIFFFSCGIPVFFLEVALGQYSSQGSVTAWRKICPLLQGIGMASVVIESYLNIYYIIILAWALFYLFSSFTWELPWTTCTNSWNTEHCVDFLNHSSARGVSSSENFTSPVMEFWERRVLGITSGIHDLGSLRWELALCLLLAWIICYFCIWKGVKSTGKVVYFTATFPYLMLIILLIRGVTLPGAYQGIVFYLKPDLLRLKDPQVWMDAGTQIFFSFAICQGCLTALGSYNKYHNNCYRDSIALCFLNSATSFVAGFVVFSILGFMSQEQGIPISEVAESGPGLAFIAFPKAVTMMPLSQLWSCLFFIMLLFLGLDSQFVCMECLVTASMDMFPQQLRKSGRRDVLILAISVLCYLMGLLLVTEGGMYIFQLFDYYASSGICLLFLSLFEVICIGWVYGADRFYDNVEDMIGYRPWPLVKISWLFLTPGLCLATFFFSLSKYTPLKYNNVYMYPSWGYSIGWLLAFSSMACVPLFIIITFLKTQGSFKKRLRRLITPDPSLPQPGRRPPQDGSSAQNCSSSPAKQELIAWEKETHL
Kind of data set: Inhibition of mouse GAT2 expressed in human HEK293 cell line assessed as inhibition of [3H]GABA uptake measured after 40 mins by […]. Format: cell-based.

The nature of data set [12]: Hepatotoxicity in human HepG2 cells at 25 uM incubated for 72 hrs by MTS assay. Format: cell-based. Particulars: hepg2, 72 h. A digest of the protocol:
as §1

Data set [13] has as its target Sodium- and chloride-dependent GABA transporter 1 (Mus musculus) (UniProt P31648). Kind of data set: Residual NO711 binding to mouse GAT1 expressed in human HEK293 cell line at 100 uM by MS binding assay relative to control.
The nature of data set [14]: Effect on locomotor activity in Albino Swiss (CD-1) mouse at 30 mg/kg, ip. In kind it is ADME, organism-based. Conditions: in vivo. A digest of the protocol: (§2)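 Male CD-1 mice were habituated to activity cages for 15 min, then dosed i.p. 60 min before test. Light-beam crossings were counted over 30 min in 6-min bins (0–30 min). Analysis by repeated measures ANOVA with Bonferroni.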

Data set [15] concerns Mus musculus. Kind of data set: Antidepressant-like activity in C57BL/6J mouse assessed as decrease in immobility time at 30 mg/kg, ip measured during last 4 mins of 6 mins test by tail suspension test.
Data set [16] addresses T1, Sodium- and chloride-dependent GABA transporter 1. Kind of data set: Inhibition of NO711 binding to mouse GAT1 expressed in human HEK293 cell line by MS binding assay.
Data set [17] relates to Mus musculus. The data set is described as follows: Antidepressant activity in Albino Swiss (CD-1) mouse assessed as reduction in immobility time at 8 mg/kg, ip measured for last 4 mins of 6 mins test by forced swim test relative to control. In kind it is functional. Details: scale not given: the % may be the effect or the level left.
Data set [18] concerns Mus musculus. The data set is described as follows: Antidepressant activity in Albino Swiss (CD-1) mouse assessed as reduction in immobility time at 30 mg/kg, ip measured for last 4 mins of 6 mins test by forced swim test relative to control. Set-up: scale not given: the % may be the effect or the level left. Format: functional.
Data set [19] in a line: Effect on locomotor activity in Albino Swiss (CD-1) mouse at 30 mg/kg, ip after 24 to 30 mins. In kind it is ADME, organism-based. Particulars: in vivo, time 24-30 min. A digest of the protocol:
as §2

The test system of data set [20] is Mus musculus. Kind of data set: Anticonvulsive activity in Albino Swiss (CD-1) mouse assessed as protection against pentylenetetrazole-induced seizure at 100 mg/kg, ip administered 60 mins prior to pentylenetetrazole challenge and measured for 30 mins. Format: functional, organism-based. The method, boiled down:
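Male CD-1 mice were given test compound or vehicle i.p. and 60 min later PTZ 100 mg/kg s.c. Mice were observed singly for 30 min, recording latency to first seizure episode and number of seizure episodes. Analysis by one-way ANOVA with Dunnett; n = 10–12.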

Activity calls are given as the source filed them.

Broadly, the IC50 is the midpoint of a concentration-inhibition curve. As usually defined, the residual activity is the signal under treatment as a percentage of the control signal. Regarding `Cc1ccc(CNC(=O)C(CCO)N(C)CCC=C2c3ccccc3CCc3ccccc32)cc1` (centres undefined), the result in the data set on Mus musculus [1], in the data set with Mus musculus [3], in the data set with Mus musculus [4], in the data set on Mus musculus [6] and in the data set on Mus musculus [15] was Active. For the same compound, the result in the data set with Mus musculus [2] and in the data set with Mus musculus [8] was inactive. Moreover, the Activity result is given as “Non-Toxic” in the data set with HEK293; “Toxic” in [7]; 83% in the data set with Mus musculus [9]; “Toxic” in data set [10]; 90% in the data set on Mus musculus [11]; “Non-Toxic” in data set [12]. For the same compound, the Activity entry in [14] is reported as “Non-Toxic”. Moreover, the IC50 is 14.1 µM in [5], 10.7 µM on GABA transporter 4 and 4.57 µM on GABA transporter 2. The same compound displayed a residual activity in [13] of 53%.
As a reminder, the pKi is the Ki on a negative log10 scale, so that one unit is a factor of ten. For `Cc1ccsc1C(=CCCN1CCC[C@@H](C(=O)O)C1)c1sccc1C` [TIAGABINE], the pKi in data set [16] came out at 7.43. The Activity is 59% in the data set on Mus musculus [17] and 97.4% in the data set with Mus musculus [18].
In the case of `CN(CCC=C1c2ccccc2C=Cc2ccccc21)C(CCO)C(=O)NCc1ccccc1` (centres undefined), the result with Mus musculus [1], with Mus musculus [2], with Mus musculus [8] and with Mus musculus [20] was inactive. The outcome with Mus musculus [4] and in the data set on Mus musculus [15] was Active. The Activity result in the data set on HEK293 was “Non-Toxic”; in [7], “Toxic”; in data set [19], “Non-Toxic”; with Mus musculus [9], 83%; in data set [10], “Toxic”; in the data set with Mus musculus [17], “Dose-Dependent Effect”. The Activity in the data set with Mus musculus [11] is on record as 43%; in data set [12], “Non-Toxic”. Besides, the IC50 is 21.9 µM in data set [5], 9.55 µM on GABA transporter 4 and 15.5 µM on GABA transporter 2. The compound also gave a residual activity in data set [13] of 75%.

Values taken from ChEMBL document CHEMBL4837220, “Development of tricyclic N-benzyl-4-hydroxybutanamide derivatives as inhibitors of GABA transporters mGAT1-4 with anticonvulsant, antinociceptive, and antidepressant activity” (Eur J Med Chem, 2021).
